Assay results from ChEMBL document CHEMBL1121917, “Structure--activity relationships in a broad-spectrum anthelmintic series. Acid chloride phenylhydrazones. 1. Aryl substitutions and chloride variations” (1981).

Key:
[1] = species on record: Mus musculus; experiment: Percent clearance of Syphacaia obvelata from mouse after oral treatment of 7.5 mg/mouse/day; format: functional
Summary of the method: (§1)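 Mice naturally carrying Syphacia obvelata were experimentally infected with Nematospiroides dubius and Hymenolepis nana, then grouped after a 2-week prepatency. Finely ground compound was suspended in aqueous 0.10% carboxymethylcellulose, 0.04% polysorbate 80 and 0.0042% polyparaben, and 0.1 mL was given orally by cannula once daily for 4 days to five mice. Necropsy followed 2 days later, scoring presence or absence of each parasite. Control clearance was subtracted from the treated clearance.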

[2] = species on record: Mus musculus; experiment: Percent clearance of Nematospiroides dubius from mouse after oral treatment of 7.5 mg/mouse/day; format: functional; summary of the method: as §1
[3] = species on record: Mus musculus; experiment: Percent clearance of Syphacaia obvelata from mouse after oral treatment of 0.47 mg/mouse/day; format: functional; summary of the method: as §1
[4] = species on record: Mus musculus; experiment: Percent clearance of Nematospiroides dubius from mouse after oral treatment of 0.47 mg/mouse/day; format: functional; summary of the method: as §1
[5] = species on record: Mus musculus; experiment: Percent clearance of Syphacaia obvelata from mouse after oral treatment of 1.87 mg/mouse/day; format: functional; summary of the method: as §1
[6] = species on record: Mus musculus; experiment: Percent clearance of Nematospiroides dubius from mouse after oral treatment of 1.87 mg/mouse/day; format: functional; summary of the method: as §1
[7] = system: Ovis aries; experiment: Percent reduction in Haemonchus eggs per gram, after treatment of 150 mg/kg dose of compound perorally; Toxic; settings: Egg
[8] = species on record: Mus musculus; experiment: Percent clearance of Hymenolepis nana from mouse after oral treatment of 7.5 mg/mouse/day; format: functional; summary of the method: as §1
[9] = species on record: Mus musculus; experiment: Percent clearance of Syphacaia obvelata from mouse after oral treatment of 3.75 mg/mouse/day; format: functional; summary of the method: as §1
[10] = species on record: Mus musculus; experiment: Percent clearance of Nematospiroides dubius from mouse after oral treatment of 3.75 mg/mouse/day; format: functional; summary of the method: as §1
[11] = species on record: Canis familiaris; experiment: Percent reduction in Uncinaria eggs per gram, after oral treatment of 200 mg/dog dose of compound in a single treatment; format: functional, Canis lupus familiaris, Egg
Summary of the method: (§2)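 Dogs naturally infected with Toxascaris leonina were experimentally infected with mixed Ancylostoma caninum and Uncinaria stenocephala larvae. Finely ground compound was given orally in gelatin capsules. Three egg count determinations were made before and three after treatment in each experiment.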

[12] = species on record: Canis familiaris; experiment: Percent reduction in Uncinaria eggs per gram, after oral treatment of 100 mg/dog dose of compound in a single treatment; format: functional, Canis lupus familiaris, Egg; summary of the method: as §2
[13] = species on record: Canis familiaris; experiment: percent reduction in Toxascaris eggs per gram, after oral treatment of 50 mg/dog dose of compound in a single treatment; format: functional, Canis lupus familiaris, Egg; summary of the method: as §2
[14] = system: Ovis aries; experiment: Percent reduction in Oesophagostomum eggs per gram, after treatment with 100 mg/kg dose of compound perorally in sheep; format: functional, Egg; settings: route oral
Summary of the method: (§3)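 Naturally parasitized lambs were dosed orally at the stated mg/kg. Dosing was either as a suspension of finely ground compound by stomach tube, or as ground compound weighed into gelatin capsules and given by balling gun. Activity was scored by the clinical test method: the decrease in posttreatment helminth eggs per gram.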

[15] = system: Ovis aries; experiment: Percent reduction in Trichuris eggs per gram, after treatment with 100 mg/kg dose of compound perorally in sheep; format: functional, Egg; settings: route oral
Summary of the method: (§4)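 Naturally parasitized lambs, dosed orally either with a suspension by stomach tube or with finely ground compound in gelatin capsules by balling gun. Activity was scored by the clinical test method, meaning a significant fall in helminth egg counts after treatment.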

[16] = species on record: Canis familiaris; experiment: percent reduction in Uncinaria eggs per gram, after oral treatment of 50 mg/dog dose of compound in a single treatment; format: functional, Canis lupus familiaris, Egg; summary of the method: as §2
[17] = system: Ovis aries; experiment: Percent reduction in Ostertagia eggs per gram, after treatment with 100 mg/kg dose of compound perorally in sheep; format: functional, Egg; settings: route oral; summary of the method: as §3
[18] = system: Ovis aries; experiment: Percent reduction in Strongyloides eggs per gram, after treatment with 100 mg/kg dose of compound perorally in sheep; format: functional, Egg; settings: route oral; summary of the method: as §4
[19] = system: Ovis aries; experiment: Percent reduction in Trichostrongylus eggs per gram, after treatment with 100 mg/kg dose of compound perorally in sheep; format: functional, Egg; settings: route oral; summary of the method: as §4
[20] = system: Ovis aries; experiment: Percent reduction in Haemonchus eggs per gram, after treatment with 100 mg/kg dose of compound perorally in sheep; format: functional, Egg; settings: route oral
Summary of the method: (§5)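 Naturally parasitized lambs received compound orally, either as the aqueous suspension by stomach tube or as finely ground powder in gelatin capsules by balling gun. Activity was judged by the clinical test method, as a significant decrease in posttreatment helminth egg counts.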

[21] = system: Ovis aries; experiment: Percent reduction in Cooperia eggs per gram, after treatment with 100 mg/kg dose of compound perorally in sheep; format: functional, Egg; settings: route oral; summary of the method: as §5
[22] = species on record: Canis familiaris; experiment: Percent reduction in Toxascaris eggs per gram, after oral treatment of 100 mg/dog dose of compound in a single treatment; format: functional, Canis lupus familiaris, Egg; summary of the method: as §2
[23] = species on record: Canis familiaris; experiment: Percent reduction in Ancylostoma eggs per gram, after oral treatment of 100 mg/dog dose of compound in a single treatment; format: functional, Canis lupus familiaris, Egg
Summary of the method: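 Dogs naturally infected with Toxascaris leonina were experimentally infected with mixed Ancylostoma caninum and Uncinaria stenocephala larvae. Finely ground compound was given orally in gelatin capsules. Fecal egg counts were taken three times before and three times after treatment, and activity was taken as the fall in egg counts.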

O=[N+]([O-])c1ccc(/C(Cl)=N/Nc2ccccc2)c(Cl)c1
Parasite_Clearance [1]: 0%
Parasite_Clearance [2]: 0%

Cc1ccccc1N/N=C(\Cl)c1ccccc1
Parasite_Clearance [3]: 0%
Parasite_Clearance [4]: 100%

Cl/C(=N\Nc1ccccc1)c1cccc(Cl)c1
Parasite_Clearance [5]: 100%
Parasite_Clearance [6]: 100%
Reduction [7]: Toxic

Cl/C(=N\Nc1c(Cl)cc(Cl)cc1Cl)c1c(Cl)cccc1Cl
Parasite_Clearance [8]: 0%
Parasite_Clearance [2]: 0%

Cl/C(=N\Nc1ccccc1)c1ccccc1Cl
Parasite_Clearance [5]: 20%
Parasite_Clearance [6]: 40%

Cl/C(=N\Nc1c(Cl)cc(Cl)cc1Cl)c1cccc(Cl)c1
Parasite_Clearance [1]: 100%
Parasite_Clearance [2]: 50%

Cl/C(=N\Nc1ccccc1)c1ccc(Cl)cc1Cl
Parasite_Clearance [3]: 0%
Parasite_Clearance [4]: 0%

Cc1cc(/C(Cl)=N/Nc2ccccc2)ccc1[N+](=O)[O-]
Parasite_Clearance [9]: 100%
Parasite_Clearance [10]: 80%
Reduction [11]: 55%
Reduction [12]: 0%

Cl/C(=N\Nc1cc(Cl)cc(Cl)c1)c1ccccc1
Reduction [13]: 40%
Reduction [14]: 0%
Reduction [15]: 100%
Reduction [16]: 57%
Reduction [17]: 100%
Reduction [18]: 45%
Reduction [19]: 100%
Reduction [20]: 97%

Cc1ccccc1/C(Cl)=N/Nc1c(Cl)cc(Cl)cc1Cl
Reduction [14]: 11%
Reduction [15]: 0%
Reduction [17]: 67%
Reduction [12]: 20%
Reduction [21]: 33%
Reduction [22]: 100%
Reduction [18]: 85%
Reduction [23]: 0%
Reduction [19]: 14%
Reduction [20]: 85%
